Test results: ChEMBL document CHEMBL5223110, “Novel allosteric glutaminase 1 inhibitors with macrocyclic structure activity relationship analysis” (Bioorg Med Chem Lett, 2022)

Legend:
[1] = target: T1, Glutaminase kidney isoform, mitochondrial (Homo sapiens, UniProt O94925); assay: Inhibition of GLS1 (unknown origin)
T1 sequence (O94925 whole entry): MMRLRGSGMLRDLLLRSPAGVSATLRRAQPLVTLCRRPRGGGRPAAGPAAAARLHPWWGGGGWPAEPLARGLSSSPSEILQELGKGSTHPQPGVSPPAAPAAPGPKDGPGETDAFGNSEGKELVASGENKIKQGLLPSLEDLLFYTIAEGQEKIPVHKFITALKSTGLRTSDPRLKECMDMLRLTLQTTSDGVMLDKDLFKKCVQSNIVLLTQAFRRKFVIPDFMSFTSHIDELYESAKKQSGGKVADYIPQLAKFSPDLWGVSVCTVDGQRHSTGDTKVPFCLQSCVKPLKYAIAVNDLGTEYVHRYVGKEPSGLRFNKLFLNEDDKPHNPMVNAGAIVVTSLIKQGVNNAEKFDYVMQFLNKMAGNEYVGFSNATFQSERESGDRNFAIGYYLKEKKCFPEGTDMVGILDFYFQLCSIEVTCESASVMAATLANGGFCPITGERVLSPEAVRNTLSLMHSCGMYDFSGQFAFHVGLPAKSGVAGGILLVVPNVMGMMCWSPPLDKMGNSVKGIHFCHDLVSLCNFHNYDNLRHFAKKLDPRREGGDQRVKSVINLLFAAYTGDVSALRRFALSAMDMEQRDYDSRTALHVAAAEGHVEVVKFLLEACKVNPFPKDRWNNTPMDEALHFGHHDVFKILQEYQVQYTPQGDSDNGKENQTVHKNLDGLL

[2] = system: LR; assay: (§1) Antiproliferative activity against human LR cells incubated for 72 hrs by Celltiter-Glo assay; type: functional, cell-based
How it was run: (§2)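 Cells treated with 0, 0.01, 0.03, 0.1, 0.3 and 1 μM of compound for 72 h. Viability read by CellTiter-Glo luminescence. IC50 taken from the dose–response curves. LR cells are LDK378-resistant. A549 and H460 carry co-occurring KRAS and KEAP1 mutations, and H358 carries a KRAS mutation only.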

[3] = as §1; type: functional, cell-based; how it was run: as §2
[4] = system: A549; assay: Antiproliferative activity against human A549 cells incubated for 72 hrs by Celltiter-Glo assay; type: functional, cell-based; details: A549, 72 h; how it was run: as §2
[5] = system: NCI-H460; assay: Antiproliferative activity against human NCI-H460 cells incubated for 72 hrs by Celltiter-Glo assay; type: functional, cell-based; details: NCI-H460, 72 h; how it was run: as §2
[6] = system: NCI-H358; assay: Antiproliferative activity against human NCI-H358 cells incubated for 72 hrs by Celltiter-Glo assay; type: functional, cell-based; details: NCI-H358, 72 h; how it was run: as §2

Compound	IC50 [1] [µM]	Activity [2]	also measured
O=C1Cc2cccc(c2)OCCOc2cccc(c2)CC(=O)Nc2ccc(nn2)CCCCc2ccc(nn2)N1	0.18	Dose-Dependent Effect	–
O=C1Cc2cccc(c2)OCCOc2cccc(c2)CC(=O)NC2=NN=C(CCCCC3=NN=C(N1)S3)S2	0.98	–	–
O=C1Cc2cccc(c2)OCCCCCCCOc2cccc(c2)CC(=O)Nc2nnc(s2)CCCCc2ccc(nn2)N1	3	–	–
O=C(Cc1cccc(OC(F)(F)F)c1)Nc1ccc(CCCCc2nnc(NC(=O)Cc3ccccn3)s2)nn1	–	Dose-Dependent Effect	IC50 [3]: < 0.1 µM; IC50 [4]: 0.026 µM; IC50 [5]: 0.036 µM; IC50 [6]: > 1 µM
O=C1Cc2cccc(c2)OCCOCCOc2cccc(c2)CC(=O)NC2=NN=C(CCCC3=NN=C(N1)S3)S2	4	–	–
O=C1Cc2cccc(c2)OCCCOCCCOc2cccc(c2)CC(=O)Nc2ccc(nn2)CCCCc2ccc(nn2)N1	0.31	Dose-Dependent Effect	IC50 [3]: < 0.1 µM; IC50 [4]: 0.095 µM; IC50 [5]: 0.088 µM; IC50 [6]: > 1 µM
O=C1Cc2cccc(c2)OCCOCCOCCOCCOc2cccc(c2)CC(=O)NC2=NN=C(CCCCC3=NN=C(N1)S3)S2	4	–	–
O=C1Cc2cccc(c2)OCCOCCOc2cccc(c2)CC(=O)NC2=NN=C(CCCCC3=NN=C(N1)S3)S2	2	–	–
O=C1Cc2cccc(c2)OCCCOCCCOc2cccc(c2)CC(=O)Nc2nnc(s2)CCCCc2ccc(nn2)N1	0.8	–	–
O=C1Cc2cccc(c2)OCCOCCOc2cccc(c2)CC(=O)Nc2ccc(nn2)CCCCc2ccc(nn2)N1	0.43	Dose-Dependent Effect	–
O=C1Cc2ccc(cc2)OCCOCCOCCOc2cccc(c2)CC(=O)Nc2nnc(s2)CCCCc2nnc(s2)N1	3	–	–
O=C1Cc2cccc(c2)OCCOCCOc2cccc(c2)CC(=O)Nc2nnc(s2)CCCCc2ccc(nn2)N1	0.4	Dose-Dependent Effect	–
O=C1Cc2cccc(c2)OCCOCCOc2cccc(c2)CC(=O)NC2=NN=C(CCCCCC3=NN=C(N1)S3)S2	10	–	–
O=C1Cc2cccc(c2)OCCCCCOc2cccc(c2)CC(=O)Nc2nnc(s2)CCCCc2ccc(nn2)N1	1	–	–
